Assay outcomes: PubChem, several laboratories
The list is not random: actives were taken first. Their share in the collection is about 4.6%.
Rtt109 HAT inh: blocks Candida albicans Rtt109/Vps75 acetyltransferase activity; purified Rtt109/Vps75, ThioGlo CoA-SH fluorescence, 4 h; inhibition, % at 34.9 µM; 330,000 compounds, 0.16% hits;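 active = inhibition of at least 50% in every replicate; inconclusive = best replicate reaches 50% inhibition but some replicates fall short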
UCH37 inh: blocks the human deubiquitinase UCH37. Q9Y5K5. purified proteasome/UCH37, Ub-AMC cleavage fluorescence. inhibition, % (test concentration not listed). 330,000 compounds, 0.33% hits. AID 588478;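 active = mean inhibition over replicate wells above about 20%, limit read from the data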;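 also: 0% = compound-free wells with enzyme and 100% = wells lacking proteasome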
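Material: human UCH37 enzyme supplied as purified proteasome complex. Measure: % inhibition of Ub-AMC cleavage fluorescence. Medium: pH 7.4 Tris-HCl (50 mM) with ovalbumin, ATP-MgCl2, DTT. Times: 30 min preincubation with enzyme, 25 min cleavage at room temperature. Detection: AMC fluorescence intensity at 355/460 nm.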
PfM18AAP inh: PfM18AAP enzyme inhibition; recombinant PfM18AAP, H-Glu-NHMec fluorogenic cleavage; inhibition, % at 7.35 µM; 290,000 compounds, 1.2% hits;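 active = inhibition above the campaign mean inhibition over all tested compounds plus 3 SD, cut at about 28% in these data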;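 also: 0% = plate median of test compound wells and 100% = 2 mM ZnCl2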
ALR H2O2 inh: inhibitors of human sulfhydryl oxidase ALR; P55789; purified ALR, DTT oxidation, H2O2 HRP-luminol luminescence; inhibition, % (no concentration beside the values); 290,000 compounds, 3.8% hits;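 active = mean replicate inhibition above about 79%, with every replicate also reaching it, limit read from the data; inconclusive = only one of the two criteria met; inactive = mean below limit and not every replicate reaching it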
HDAC3 inhib: human HDAC3 inhibition | recombinant HDAC3, fluorogenic peptide/trypsin coupled, fluorescence | inhibition, % at 8.3 µM | 320,000 compounds, 0.15% hits | AID 2718; in the data active = inhibition above about 26%, passing the limit was not always enough; inconclusive = no clear call, values can overlap the other calls
FAS-TE inh: blocks the thioesterase domain of human fatty acid synthase. P49327. recombinant FAS-TE, OMFH fluorogenic substrate, fluorescence endpoint. inhibition, % at 15 µM. 360,000 compounds, 0.67% hits;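 active = compounds whose normalised, plate-corrected inhibition of enzyme fluorescence in the single-dose primary screen is 50% or more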;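 also: 0% = DMSO with enzyme and 100% = substrate without enzyme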
The depositor's hits bear a star; i = inactive; ? = inconclusive; · = no result given.

SMILES | Rtt109 HAT inh | UCH37 inh | PfM18AAP inh | ALR H2O2 inh | HDAC3 inhib | FAS-TE inh
CC1(C)CN=c2s/c(=C\c3ccc(Cl)cc3)c(=O)n2C1 | 10 | · | 2 | 97* | 0 | 8
N#CCC(=O)Nc1sc2c(c1C(N)=O)CCCC2 | -4 | 7 | 5 | 90* | 6 | 2
O=C(COC(=O)c1ccccc1Nc1ccccc1)NCc1ccccc1 | 0 | -33 | 12 | 97* | -9 | -6
COCCN1Cc2cccc(C(=O)NCc3ccc4c(c3)OCO4)c2C1=O | 3 | 1 | 29* | -6 | 5 | -7
CC(C)OP(=O)(OC(C)C)C(C=O)=NNc1ccc([N+](=O)[O-])cc1 | · | 15 | · | · | · | ·
CN(C)c1ccc(C=Nc2ccc(N(C)C)cc2)cc1 | -2 | 5 | 22 | 97* | -4 | -9
Cc1cc(C)cc(C(=O)NN=Cc2ccoc2)c1 | · | 4 | · | · | · | ·
Cc1cc(N)n(-c2nc3ccccc3s2)n1 | 3 | -4 | -5 | 99* | 0 | 3
O=C(Nc1cccc(C(F)(F)F)c1)c1cccnc1N1CCOCC1 | 6 | 4 | 5 | 3 | 10 | 5
CC(=NOCC(=O)Nn1c(C)nc2ccccc2c1=O)c1cccs1 | · | 3 | · | · | · | ·
CCN(CC)CCNC(=O)CS(=O)Cc1nc(-c2ccc(C)cc2)oc1C (centres undefined) | 5 | 0 | 4 | 99* | 3 | -6
COc1ccccc1N1CCN(C(=O)CCNS(=O)(=O)c2cc(Br)cnc2N)CC1 | 10 | -1 | 3 | 99* | -7 | -4
Cc1ccccc1NC(=S)N=Nc1c(O)n(C)c2ccc(S(=O)(=O)N3CCOCC3)cc12 | 5 | 10 | 6 | · | · | 21
Cc1ccc(NC(NC(=O)c2cccs2)C(Cl)(Cl)Cl)cc1 (centres undefined) | -9 | 1 | -1 | 98* | 7 | 22
C#CCN1C(=O)S/C(=C/c2cc(C)n(CC)c2C)C1=O | 3 | -1 | 9 | · | 0 | 4
O=C(O)c1cc(NN=Cc2ccc3c(c2)OCO3)ccc1Cl | · | 7 | · | · | · | ·
C[C@H](NC(=O)c1nc[nH]c1C(=O)N[C@@H](Cc1ccccc1)C(=O)OCc1ccccc1)C(=O)OC(C)(C)C | -16 | 1 | -11 | · | 31* | 28
Cc1cc(NN=Cc2ccc(O)cc2O)nc(-c2ccccc2O)n1 | · | -13 | · | · | · | ·
COc1cc(C=NNC(=O)c2cccc(C(=O)NN=Cc3ccc(O)c(OC)c3)n2)ccc1O | · | 1 | · | · | · | ·
CC1(C)CNc2cc(N)ccc2S1 | 1 | 1 | 3 | 84* | -1 | -6
COc1ccc2nc(Nc3ccccc3OC)sc2c1 | -2 | 2 | 2 | 99* | 11 | 11
Cn1c(=O)c2cc(S(=O)(=O)NCCC(=O)NCCc3ccc(Cl)cc3)ccc2n(C)c1=O | 1 | 1 | 7 | 98* | -1 | 11
COc1ccc(C=NNC(=O)Cn2cnc3ccccc3c2=O)cc1OC | · | 6 | · | · | · | ·
CCCCCC(=O)NNC(=S)NC(C)=O | 0 | 1 | 11 | 63 | 7 | -2
O=c1[nH][nH]c(-c2ccccc2O)c1C(C[N+](=O)[O-])c1ccc(Cl)cc1Cl (centres undefined) | -3 | 1 | 13 | · | · | -7
SMILES | Rtt109 HAT inh | UCH37 inh | PfM18AAP inh | ALR H2O2 inh | HDAC3 inhib | FAS-TE inh
CCNC(=O)NC(=O)CSc1ccccc1F | · | 1 | 0 | -3 | -1 | -6
Cc1nc(C)c(-c2csc(N)n2)s1 | 1 | -2 | 4 | 91* | -3 | -4
Cn1c(=S)c2[nH]c(SCc3cccnc3)nc2n(C)c1=O | 1 | · | · | · | · | -5
CCn1nc(NS(=O)(=O)c2cccc3nonc23)c2cc3ccc(C)cc3nc21 | 7 | 7 | 0 | 91* | 1 | 1
CCOC(=O)c1ccoc1CSCc1ccc(C(=O)OC)o1 | 17 | 3 | 9 | 99* | -2 | 1
CCOC(=O)CSc1nnc(NCC(=O)OC(C)C)c(=O)[nH]1 | 2 | 11 | -44 | 97* | ? | 37
COc1ccc(NC(=S)NN=Cc2cccn2Cc2ccc(F)cc2)cc1 | · | 2 | · | · | · | ·
O=C(CSCc1ccccc1)Nc1cccc(C(=O)Nc2ccccc2C(=O)O)c1 | 10 | -4 | -1 | 98* | 7 | 0
CCOC(=O)N1CCN(c2c(F)cc3[nH]c(=S)[nH]c3c2Br)CC1 | -1 | 1 | 0 | 40 | 3 | 5
COc1ccc(C=NOC(=O)c2ccc(Cl)cc2)c(Cl)c1OC | · | 2 | · | · | · | ·
Cc1cc(C)cc(Oc2ccc(N)cc2)c1 | -4 | 1 | -1 | 98* | 3 | 0
C=CCNC(=S)Nc1sc2c(c1C(N)=O)CCCC2 | · | · | 15 | 98* | 9 | -5
CCNC(=S)NN=Cc1cccc(OCc2c(F)cccc2Cl)c1 | · | 6 | · | · | · | ·
O=C(Oc1ccc(C=NNc2nc(N3CCCCC3)nc(N3CCCCC3)n2)cc1)c1ccco1 | · | 1 | · | · | · | ·
Cc1nn(-c2cc(N3CCCC3)ccc2[N+](=O)[O-])c(=O)c2ccccc12 | 9 | 8 | 5 | 6 | 0 | 0
CCOC(=O)c1c(C)oc2c1c(CN1CCN(C(=O)OCC)CC1)c(O)c1ccccc12 | 0 | -1 | 5 | · | · | 24
COc1ccc(N2CCN(C(=O)CCC(=O)NNc3nc4ccccc4c4nc(C)nn34)CC2)cc1 | 15 | 3 | 7 | 99* | 1 | 0
CC(C)NC(=O)COc1ccc(C=NNS(=O)(=O)c2ccccc2)cc1 | · | -1 | · | · | · | ·
CC(=O)c1ccc(S(=O)(=O)NCC(=O)NC(c2nc3ccccc3[nH]2)C(C)C)cc1 (centres undefined) | -4 | -6 | · | 99* | -3 | 0
O=C(C1=C(O)C(=O)N(CCc2ccccc2)C1c1ccncc1)c1cc2ccccc2o1 (centres undefined) | 17 | 3 | 1 | 8 | -1 | -5
COc1cc(/C=N/N=C/c2c[nH]c(=O)c(C#N)c2Nc2ccccc2)ccc1O | · | · | -5 | 78* | -7 | ·
O=C(CN1CCCC1)Nc1cc(C(F)(F)F)ccc1Cl | -5 | -1 | 1 | 11 | 4 | -2
Cc1ccc(CN2CCN(N=Cc3sccc3C)CC2)c(C)c1 | · | 1 | · | · | · | ·
Cc1ccc(SCC(=O)NC2CC3CCC(C2)N3C)cc1 (centres undefined) | -5 | 0 | 3 | · | -3 | -3
C[C@H]1CN([C@@H](C)CO)C(=O)c2cccc(NC(=O)Nc3ccc(C(F)(F)F)cc3)c2O[C@H]1CN(C)C | 6 | 0 | · | -2 | 1 | -5
CC(C)c1ccc(NC2CCCN(C(=O)c3cc(C(C)C)nc(N)n3)C2)cc1 (centres undefined) | 1 | 4 | 3 | 97* | 7 | -3
CCOC(=O)NN=Cc1cc(C)n(-c2ccccc2)c1C | · | -2 | · | · | · | ·
CCN(CC)S(=O)(=O)c1ccc(C(=O)/C=C/c2ccc(-c3ccc([N+](=O)[O-])cc3)o2)cc1 | -2 | 8 | 28* | -8 | -6 | 20
